Data reported in PMC7215194 (Heliyon, 2020).

Tests used:
A431 cells [1] = test: TAMRA-peptides internalization assay, confocal microscopy of living cells; format: cell-based, human
Outline: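 A431 cells (2.5 × 10^5) were seeded in coverslip-bottom imaging dishes in DMEM with 10% FBS. After 6 h, serum-deprived medium with N-terminal 5(6)-TAMRA-labeled test peptides (20 μg/ml) was added for 5 min or overnight, with free TAMRA (1.7 μM) as control. Living cells were gently washed and imaged by confocal microscopy with a 63x objective, 561 nm laser and white light, taking z-planes every 0.8 μm.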

A431 cells [2] = test: Artificial wound healing assay; format: cell-based, human; conditions: for effect of W-7/W-12 on cell migration in the absence of EGF: 20 μM, no EGF, time-lapse 48 h, n = 3
A431 cells [3] = test: Cell detachment assay; format: cell-based, human; conditions: overnight with 20 μg/ml peptides or 20 μM W-7/W-12, then 1 mM EGTA, n = 3
Outline: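 A431 cells (DMEM, 2 mM L-glutamine, 10% FBS, 37 °C, 5% CO2) were seeded at 10^6 per 60 mm dish in 10% FBS. After 6 h, test peptides (20 μg/ml) or W-7/W-12 (20 μM) in DMSO were added in serum-deprived medium overnight, with 0.2–0.4% DMSO vehicle controls. Cells were then exposed to 1 mM EGTA, and detached cells in aliquots were counted in a Neubauer chamber over time. Values are mean ± SEM percent detached, n = 3.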

hepatocarcinoma cells = conditions: EGF-dependent vs basal EGF-independent proliferation; cited from earlier work
A431 cells [4] = test: Anchorage-independent growth assay in soft agar; format: cell-based, human; conditions: 14 days, n = 4; for effect on size and number of colonies grown in soft agar: 20 μM W-7 or 25 μM W-12, 10% FBS, colonies >60 μm
Outline: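 A431 cells (10^5 per 60 mm dish) suspended in DMEM ± 10% (v/v) FBS with 10 mM NaOH-Hepes pH 7.5 in 0.3% agarose, layered over 0.5% agarose. Fed every 72–96 h with fresh medium ± 10 nM EGF, 20 μM W-7 or 25 μM W-12 in DMSO; vehicle 0.4% DMSO. Imaged at day 14 with a 4x objective; colonies ≥60 μm counted.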

Compound	membrane blebbing (initiation of apoptosis) of treated cells (A431 cells [1])	effect of W-7/W-12 on cell migration in the absence of EGF (A431 cells [2])	effect on cell detachment with EGTA (A431 cells [3])	effect of W-7 on proliferation of hepatocarcinoma cells (hepatocarcinoma cells)	effect on size and number of colonies grown in soft agar (A431 cells [4])	delayed action of EGF on the initiation of cell migration (A431 cells [2]; 10 nM EGF, n = 9) [h]	effect of EGF on anchorage-independent growth in soft agar (A431 cells [4]; 10 nM EGF)
5(6)-carboxytetramethylrhodamine [free TAMRA]	not observed						
NCCCCCCNS(=O)(=O)c1cccc2c(Cl)cccc12 [W-7, N-(6-aminohexyl)-5-chloro-1-naphthalenesulfonamide]		increased the initial migration rate of the cells, particularly with the high affinity inhibitor W-7	only partially	inhibits EGF-dependent but not basal EGF-independent proliferation of hepatocarcinoma cells	strongly inhibits		
NCCCCNS(=O)(=O)c1ccc2ccccc2c1 [W-12, N-(4-aminobutyl)-2-naphthalenesulfonamide]		increased the initial migration rate of the cells	only partially		very low effect		
EGF: epidermal growth factor						11.5 ± 1.4	particularly decreasing the size of the colonies
